Results reported in paper PMC10091778 (Drug Development Research, 2022).
pIC50: −log10 of the molar value.

Key:
[1] = system: HL‐60 human acute promyelocytic leukemia cells; assay: Resazurin cell viability assay on HL-60 cells; format: cell-based; conditions: HL-60, 72 h, read-out: IC50 HL‐60
Procedure, shortened: (§1)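 Cells were seeded in 96-well plates (4T1 10,000, A549 10,000, HL-60 20,000 per well), with adherent lines settling overnight. Test compound came from a 10 mM DMSO stock, serially diluted in medium to 1.56–50 µM (some 39 nM–12.5 µM), for 72 h; three biological replicates. Resazurin (0.15 mg/ml stock, 20 µl per 100 µl) ran 2 h at 37 °C, read at 530/580 nm. Viability was set against untreated and blank wells; IC50 from curves.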

[2] = system: 4T1 murine triple negative breast cancer cells; assay: Resazurin cell viability assay on 4T1 cells; format: cell-based; conditions: Mus musculus, 4T1, 72 h, read-out: IC50 4T1
Procedure, shortened: as §1

[3] = system: 4T1, A549, and HL‐60 cells; format: cell-based; conditions: resazurin assay, 72 h, up to 50 µM, three cancer cell lines
Procedure, shortened: as §1

HL‐60 cells [4] = assay: Sub-G1 DNA fragmentation analysis by flow cytometry; format: cell-based, human; conditions: 6 µM, 72 h; mean ± SD; untreated 11.7 ± 1.2%
HL‐60 cells [5] = assay: Annexin V / propidium iodide flow cytometry; format: cell-based, human; conditions: 6 µM, 24 h; for Early apoptotic cells (AnnV+/PI−) / Late apoptotic cells (AnnV+/PI+) / Living cells (AnnV−/PI−) / Necrotic cells (AnnV−/PI+): mean ± SD; for Early apoptotic cells (AnnV+/PI−): untreated 1.9 ± 0.5%; for Late apoptotic cells (AnnV+/PI+): untreated 9.5 ± 2.7%; for Living cells (AnnV−/PI−): untreated 85 ± 3.9%; for Necrotic cells (AnnV−/PI+): untreated 3.6 ± 1.6%
Procedure, shortened: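 HL-60 cells (100,000) were treated for 24 h at 1, 3 or 6 µM, then resuspended in Annexin V binding buffer (0.01 M HEPES, 0.14 M NaCl, 2.5 mM CaCl2). Annexin V-Alexa 488 was added for 15 min in the dark at room temperature, then PI (10 µg/ml). Quadrant percentages were taken by flow cytometry; three biological replicates, mean ± SD; two-tailed t test against untreated.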

HL‐60 cells [6] = assay: Cell cycle analysis by flow cytometry; format: cell-based, human; conditions: 72 h; for Cells in G2/M phase: untreated 17.3 ± 1.7%
HL‐60 cells [7] = assay: Mitochondrial membrane depolarization by JC-1 staining; format: cell-based, human; conditions: 16 h, untreated 7.6 ± 0.6%; for Cells with green JC‐1 accumulation (depolarized MMP): 3 µM; for Cells with green JC‐1 monomers (depolarized MMP): 6 µM
[8] = system: colorectal cancer cell line HCT‐116; conditions: read-out: IC50 HCT‐116; antiproliferative; ref Han et al., 2022; cited from earlier work

pIC50 [1] | pIC50 [2] | Compound | Cytotoxic / antiproliferative activity in words [3] | also measured
4.84 | 4.71 | CCOC(=O)c1[nH]c(N)nc1-c1cccc(NC(=O)c2cc3ccccc3[nH]2)c1 [Compound 16, Ethyl 4‐(3‐(1H‐indole‐2‐carboxamido)phenyl)−2‐amino‐1H‐imidazole‐5‐carboxylate] |  | 
5.24 | 4.77 | CCOC(=O)c1[nH]c(N)nc1-c1cccc(NC(=O)c2ccc3cccc(O)c3n2)c1 [Compound 17, Ethyl 2‐amino‐4‐(3‐(8‐hydroxyquinoline‐2‐carboxamido)phenyl)−1H‐imidazole‐5‐carboxylate] | low antiproliferative activity | 
5.05 | 4.86 | Nc1nc(-c2cccc(NC(=O)c3ccc4cccc(O)c4n3)c2)c(C(=O)c2ccccc2)[nH]1 [Compound 18, N‐(3‐(2‐amino‐5‐benzoyl‐1H‐imidazol‐4‐yl)phenyl)−8‐hydroxyquinoline‐2‐carboxamide] | low antiproliferative activity | 
 |  | Nc1nc(-c2cccc(NC(=O)c3ccc4ccccc4n3)c2)c(C(=O)c2ccccc2)[nH]1 [Compound 19, N‐(3‐(2‐amino‐5‐benzoyl‐1H‐imidazol‐4‐yl)phenyl)quinoline‐2‐carboxamide] | completely inactive | 
4.61 | 4.51 | Nc1nc(-c2cccc(NC(=O)c3ccccn3)c2)c(C(=O)c2ccccc2)[nH]1 [Compound 20, N‐(3‐(2‐amino‐5‐benzoyl‐1H‐imidazol‐4‐yl)phenyl)picolinamide] |  | 
 |  | Nc1nc(-c2cccc(NC(=O)c3cc(Br)c[nH]3)c2)c(C(=O)c2ccccc2)[nH]1 [Compound 21, N‐(3‐(2‐amino‐5‐benzoyl‐1H‐imidazol‐4‐yl)phenyl)‐4‐bromo‐1H‐pyrrole‐2‐carboxamide] | completely inactive | 
5.16 |  | Nc1nc(-c2cccc(NC(=O)c3ccc[nH]3)c2)c(C(=O)c2ccccc2)[nH]1 [Compound 22, N‐(3‐(2‐amino‐5‐benzoyl‐1H‐imidazol‐4‐yl)phenyl)‐1H‐pyrrole‐2‐carboxamide] | low antiproliferative activity | 
5.28 | 5.04 | Nc1nc(-c2cccc(NC(=O)c3cc4cc(F)ccc4[nH]3)c2)c(C(=O)c2ccccc2)[nH]1 [Compound 23, N‐(3‐(2‐amino‐5‐benzoyl‐1H‐imidazol‐4‐yl)phenyl)‐5‐fluoro‐1H‐indole‐2‐carboxamide] | hampered the viability of all three tested cell lines | DNA fragmentation (sub‐G1 population) of HL‐60 cells (HL‐60 cells [4]): 22.9 ± 1.2%; Early apoptotic cells (AnnV+/PI−) (HL‐60 cells [5]): 3.2 ± 0.7%; Late apoptotic cells (AnnV+/PI+) (HL‐60 cells [5]): 15.5 ± 3.9%; Living cells (AnnV−/PI−) (HL‐60 cells [5]): 76.8 ± 3.5%; Cells in G2/M phase (HL‐60 cells [6]; 3 µM): 22.4 ± 1.6%; Cells in G2/M phase (HL‐60 cells [6]; 6 µM): 39.2 ± 3.1%; Effect on cell cycle distribution, in words (HL‐60 cells [6]): significantly disturbed cell cycle distribution; Cells with green JC‐1 accumulation (depolarized MMP) (HL‐60 cells [7]): 9.1 ± 0.2%; Cells with green JC‐1 monomers (depolarized MMP) (HL‐60 cells [7]): 13.4 ± 0.8%
5.12 | 4.90 | CCOC(=O)c1[nH]c(N)nc1-c1cccc(NC(=O)c2cc3cc(OC)ccc3[nH]2)c1 [Compound 24, Ethyl 2‐amino‐4‐(3‐(5‐methoxy‐1H‐indole‐2‐carboxamido)phenyl)‐1H‐imidazole‐5‐carboxylate] | low antiproliferative activity | 
5.20 |  | Nc1nc(-c2cccc(NC(=O)c3cc4ccccc4[nH]3)c2)c(C(=O)c2ccccc2)[nH]1 [Compound 25, N‐(3‐(2‐amino‐5‐benzoyl‐1H‐imidazol‐4‐yl)phenyl)‐1H‐indole‐2‐carboxamide] | low antiproliferative activity | 
4.61 | 4.46 | COc1ccc2[nH]c(C(=O)Nc3cccc(-c4nc(N)[nH]c4C(C)=O)c3)cc2c1 [Compound 26, N‐(3‐(5‐acetyl‐2‐amino‐1H‐imidazol‐4‐yl)phenyl)‐5‐methoxy‐1H‐indole‐2‐carboxamide] |  | 
5.51 | 4.93 | COc1ccc2[nH]c(C(=O)Nc3cccc(-c4nc(N)[nH]c4C(=O)c4ccccc4)c3)cc2c1 [Compound 27, N‐(3‐(2‐amino‐5‐benzoyl‐1H‐imidazol‐4‐yl)phenyl)‐5‐methoxy‐1H‐indole‐2‐carboxamide] | hampered the viability of all three tested cell lines | DNA fragmentation (sub‐G1 population) of HL‐60 cells (HL‐60 cells [4]): 53.8 ± 7.3%; Early apoptotic cells (AnnV+/PI−) (HL‐60 cells [5]): 16.1 ± 0.6%; Necrotic cells (AnnV−/PI+) (HL‐60 cells [5]): 2.5 ± 0.3%; Late apoptotic cells (AnnV+/PI+) (HL‐60 cells [5]): 50.7 ± 0.9%; Living cells (AnnV−/PI−) (HL‐60 cells [5]): 30.5 ± 0.7%; Cells with green JC‐1 accumulation (depolarized MMP) (HL‐60 cells [7]): 13.3 ± 1.1%; Cells with green JC‐1 monomers (depolarized MMP) (HL‐60 cells [7]): 42.4 ± 0.8%
5.54 | 4.89 | Nc1nc(-c2cccc(NC(=O)c3cc4cc(Br)ccc4[nH]3)c2)c(C(=O)c2ccccc2)[nH]1 [Compound 28, N‐(3‐(2‐amino‐5‐benzoyl‐1H‐imidazol‐4‐yl)phenyl)‐5‐bromo‐1H‐indole‐2‐carboxamide] | hampered the viability of all three tested cell lines | DNA fragmentation (sub‐G1 population) of HL‐60 cells (HL‐60 cells [4]): 56.5 ± 2.8%; Early apoptotic cells (AnnV+/PI−) (HL‐60 cells [5]): 23.4 ± 1%; Necrotic cells (AnnV−/PI+) (HL‐60 cells [5]): 2.1 ± 0.4%; Late apoptotic cells (AnnV+/PI+) (HL‐60 cells [5]): 43.4 ± 1.2%; Living cells (AnnV−/PI−) (HL‐60 cells [5]): 31.1 ± 0.8%; Cells in G2/M phase (HL‐60 cells [6]; 3 µM): 21.0 ± 0.5%; Effect on cell cycle distribution, in words (HL‐60 cells [6]): significantly disturbed cell cycle distribution; Cells with green JC‐1 accumulation (depolarized MMP) (HL‐60 cells [7]): 10.4 ± 0.2%; Cells with green JC‐1 monomers (depolarized MMP) (HL‐60 cells [7]): 50.3 ± 0.7%
4.60 | 4.60 | CC(=O)c1[nH]c(N)nc1-c1cccc(NC(=O)c2cc3cc(F)ccc3[nH]2)c1 [Compound 30, N‐(3‐(5‐acetyl‐2‐amino‐1H‐imidazol‐4‐yl)phenyl)‐5‐fluoro‐1H‐indole‐2‐carboxamide] |  | 
5.00 | 4.84 | CCOC(=O)c1[nH]c(N)nc1-c1cccc(NC(=O)c2cc3cc(F)ccc3[nH]2)c1 [Compound 31, Ethyl 2‐amino‐4‐(3‐(5‐fluoro‐1H‐indole‐2‐carboxamido)phenyl)‐1H‐imidazole‐5‐carboxylate] |  | 
5.11 | 4.91 | Nc1nc(-c2cc(NC(=O)c3cc4cc(Br)ccc4[nH]3)ccc2Cl)c(C(=O)c2ccccc2)[nH]1 [Compound 32, N‐(3‐(2‐amino‐5‐benzoyl‐1H‐imidazol‐4‐yl)‐4‐chlorophenyl)‐5‐bromo‐1H‐indole‐2‐carboxamide] | hampered the viability of all three tested cell lines | Late apoptotic cells (AnnV+/PI+) (HL‐60 cells [5]): 11.7 ± 2.6%; Living cells (AnnV−/PI−) (HL‐60 cells [5]): 78.9 ± 1.6%; Concentrations at which arrest in G0/G1 phase occurred (HL‐60 cells [6]): 1 to 6 µM; Effect on cell cycle distribution, in words (HL‐60 cells [6]): significantly disturbed cell cycle distribution
5.19 | 4.94 | Nc1nc(-c2cc(Cl)cc(NC(=O)c3cc4cc(Br)ccc4[nH]3)c2)c(C(=O)c2ccccc2)[nH]1 [Compound 33, N‐(3‐(2‐amino‐5‐benzoyl‐1H‐imidazol‐4‐yl)‐5‐chlorophenyl)‐5‐bromo‐1H‐indole‐2‐carboxamide] | hampered the viability of all three tested cell lines | Late apoptotic cells (AnnV+/PI+) (HL‐60 cells [5]): 15.6 ± 1.8%; Living cells (AnnV−/PI−) (HL‐60 cells [5]): 79.1 ± 1.9%; Cells in G0/G1 phase (HL‐60 cells [6]; 6 µM, control 64.3 ± 1.9%): 74.1 ± 1.4%; Concentrations at which arrest in G0/G1 phase occurred (HL‐60 cells [6]): 3 to 6 µM; Effect on cell cycle distribution, in words (HL‐60 cells [6]): significantly disturbed cell cycle distribution
4.61 | 4.57 | Cc1ccc(NC(=O)c2cc3cc(Br)ccc3[nH]2)cc1-c1nc(N)[nH]c1C(=O)c1ccccc1 [Compound 34, N‐(3‐(2‐amino‐5‐benzoyl‐1H‐imidazol‐4‐yl)‐4‐methylphenyl)‐5‐bromo‐1H‐indole‐2‐carboxamide] |  | 
5.17 | 4.96 | Nc1nc(-c2ccc(NC(=O)c3cc4cc(Br)ccc4[nH]3)cc2)c(C(=O)c2ccccc2)[nH]1 [Compound 35, N‐(4‐(2‐amino‐5‐benzoyl‐1H‐imidazol‐4‐yl)phenyl)‐5‐bromo‐1H‐indole‐2‐carboxamide] | hampered the viability of all three tested cell lines | AnnexinV translocation, in words (HL‐60 cells [5]): did not influenced AnnexinV translocation significantly; Cells in G2/M phase (HL‐60 cells [6]; 1 µM): 20.8 ± 0.4%; Effect on cell cycle distribution, in words (HL‐60 cells [6]): significantly disturbed cell cycle distribution
 |  | Hemimycalin C |  | pIC50 [8]: 4.73
 |  | Hemimycalin D |  | pIC50 [8]: 4.77
 |  | Hemimycalin E |  | pIC50 [8]: 5.07
